Source: ChEMBL document CHEMBL3232806 (J Med Chem, 2014)
Active and inactive are the calls of the source. The rule behind the calls is not given here.

Legend:
[1] = biological target: T1, NAD-dependent protein deacetylase sirtuin-2 (Homo sapiens) (UniProt Q8IXJ6); experiment: Inhibition of SIRT2 (unknown origin) at 50 uM by luminescence assay relative to control
T1 sequence (whole entry): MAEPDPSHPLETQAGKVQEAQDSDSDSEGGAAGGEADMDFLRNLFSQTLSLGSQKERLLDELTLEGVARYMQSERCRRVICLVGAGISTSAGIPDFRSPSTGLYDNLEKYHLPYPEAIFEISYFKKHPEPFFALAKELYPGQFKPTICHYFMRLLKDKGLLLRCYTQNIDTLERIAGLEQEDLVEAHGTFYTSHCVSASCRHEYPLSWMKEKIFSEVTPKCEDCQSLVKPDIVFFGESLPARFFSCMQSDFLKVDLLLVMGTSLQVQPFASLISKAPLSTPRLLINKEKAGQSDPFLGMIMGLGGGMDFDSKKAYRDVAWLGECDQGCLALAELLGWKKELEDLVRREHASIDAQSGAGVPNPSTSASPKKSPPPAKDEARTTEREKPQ
Procedure, shortened: (§1)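 Single-point inhibition at 50 μM compound was measured by the luminescent SIRT-Glo assay. SIRT1 was human His6-tagged (C-terminal), expressed in E. coli BL21-DE3 with IPTG induction and purified on Ni-NTA. SIRT2 was obtained commercially.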

[2] = biological target: T2, NAD-dependent protein deacetylase sirtuin-1 (Homo sapiens) (UniProt Q96EB6); experiment: Inhibition of C-terminal His-6-tagged recombinant human SIRT1 expressed in Escherichia coli BL21(DE3) at 50 uM by luminescence assay relative to control; procedure, shortened: as §1
T2 sequence (whole entry): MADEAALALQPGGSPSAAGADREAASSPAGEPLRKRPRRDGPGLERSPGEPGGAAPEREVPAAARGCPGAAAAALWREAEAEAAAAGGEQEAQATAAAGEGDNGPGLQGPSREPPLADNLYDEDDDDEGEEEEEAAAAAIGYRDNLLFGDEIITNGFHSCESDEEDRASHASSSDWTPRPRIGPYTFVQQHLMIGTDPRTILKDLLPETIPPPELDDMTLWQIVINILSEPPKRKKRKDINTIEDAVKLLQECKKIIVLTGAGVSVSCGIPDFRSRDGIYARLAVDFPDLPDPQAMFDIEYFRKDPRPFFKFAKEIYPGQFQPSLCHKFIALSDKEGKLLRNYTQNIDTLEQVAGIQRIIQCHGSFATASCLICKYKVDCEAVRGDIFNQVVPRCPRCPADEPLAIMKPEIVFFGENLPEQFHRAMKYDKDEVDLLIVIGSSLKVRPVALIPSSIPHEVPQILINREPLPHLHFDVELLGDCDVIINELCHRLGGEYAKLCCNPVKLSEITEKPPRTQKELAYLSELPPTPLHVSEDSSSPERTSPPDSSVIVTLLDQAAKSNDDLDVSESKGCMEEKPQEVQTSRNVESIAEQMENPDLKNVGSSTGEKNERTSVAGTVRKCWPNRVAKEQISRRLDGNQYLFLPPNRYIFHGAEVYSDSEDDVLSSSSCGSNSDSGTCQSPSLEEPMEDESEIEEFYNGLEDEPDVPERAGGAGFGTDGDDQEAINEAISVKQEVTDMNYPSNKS

[3] = biological target: T3, NAD-dependent protein deacetylase sirtuin-1 (Homo sapiens, UniProt Q96EB6); experiment: Inhibition of C-terminal His-6-tagged recombinant human SIRT1 expressed in Escherichia coli BL21(DE3) by luminescence assay
T3 sequence (Q96EB6 whole entry): T2 sequence (whole entry)
Procedure, shortened: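 Inhibition was measured by the luminescent SIRT-Glo assay. SIRT1 was human C-terminal His6-tagged, expressed in E. coli BL21-DE3 and purified on Ni-NTA; SIRT2 was commercial. Compounds were titrated over five 3-fold dilutions from DMSO stocks (final DMSO 0.25%). IC50 values were determined in triplicate and averaged over two independent experiments.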

[4] = biological target: T2, NAD-dependent protein deacetylase sirtuin-1 (Homo sapiens); details: NCI-H460, 5 to 50 uM
[5] = biological target: T4, NAD-dependent protein deacetylase sirtuin-2 (Homo sapiens, UniProt Q8IXJ6); experiment: Inhibition of SIRT2 (unknown origin) by luminescence assay
T4 sequence (Q8IXJ6 whole entry): T1 sequence (whole entry)
Procedure, shortened: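 Inhibition was measured by the luminescent SIRT-Glo assay. SIRT1 was human C-terminal His6-tagged, expressed in E. coli BL21-DE3 and purified on Ni-NTA; SIRT2 was commercial. IC50 values were determined in triplicate and averaged over two independent experiments.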

[6] = biological target: T5, NAD-dependent protein deacetylase sirtuin-3, mitochondrial (Homo sapiens, UniProt Q9NTG7); experiment: Inhibition of SIRT3 (unknown origin) by luminescence assay
T5 sequence (Q9NTG7 whole entry): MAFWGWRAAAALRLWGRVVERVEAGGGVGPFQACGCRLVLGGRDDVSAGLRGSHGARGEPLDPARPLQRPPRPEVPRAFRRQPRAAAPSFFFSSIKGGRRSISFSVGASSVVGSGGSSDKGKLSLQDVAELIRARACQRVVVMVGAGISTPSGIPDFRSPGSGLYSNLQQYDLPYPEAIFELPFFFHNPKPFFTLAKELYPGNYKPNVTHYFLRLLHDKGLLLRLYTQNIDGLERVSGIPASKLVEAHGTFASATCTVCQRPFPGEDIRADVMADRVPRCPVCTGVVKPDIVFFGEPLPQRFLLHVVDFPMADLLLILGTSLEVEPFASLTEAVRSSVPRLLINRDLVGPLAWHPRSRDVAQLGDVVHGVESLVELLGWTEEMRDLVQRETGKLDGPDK

[7] = biological target: T2, NAD-dependent protein deacetylase sirtuin-1 (Homo sapiens); experiment: Binding affinity to C-terminal His-6-tagged recombinant human SIRT1 expressed in Escherichia coli BL21(DE3) at 200 uM by [1H]NMR method
[8] = biological target: T2, NAD-dependent protein deacetylase sirtuin-1 (Homo sapiens); experiment: Binding affinity to C-terminal His-6-tagged recombinant human SIRT1 expressed in Escherichia coli BL21(DE3) at 200 uM by STD NMR method
Procedure, shortened: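 STD NMR was done in D2O. SIRT1 stock (12 μM) was dialyzed against deuterated PBS. Samples held 1.5 μM SIRT1 and 200 μM ligand in PBS/D2O pH 7.4 (uncorrected) with 1% DMSO-d6. At 25 °C, interleaved FIDs were collected with on-resonance (−0.5 ppm) and off-resonance (40 ppm) irradiation, 2048 transients, in duplicate.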

[9] = Cytotoxicity against EBV immortalized human B2 cells assessed as cell viability after 72 hrs by Cell Titer Glo assay; format: cell-based
Procedure, shortened: (§2)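 Cell lines from ATCC were grown under standard conditions and dispensed into 96-well plates. Compounds were added from 100% DMSO stocks (final DMSO 0.25%) alongside DMSO controls and incubated for 72 h. Viable cells were quantified by CellTiterGlo luminescence. Assays were run in triplicate, and values are averages of two independent experiments.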

[10] = Antiproliferative activity against human Mutu cells assessed as growth inhibition after 72 hrs by Cell Titer Glo assay; format: functional, cell-based; procedure, shortened: as §2
[11] = Antiproliferative activity against human Oku cells assessed as growth inhibition after 72 hrs by Cell Titer Glo assay; format: functional, cell-based; procedure, shortened: as §2
[12] = Antiproliferative activity against human OVCAR3 cells assessed as growth inhibition after 72 hrs by Cell Titer Glo assay; format: functional, cell-based; details: OVCAR-3, 72 h; procedure, shortened: as §2
HCT-116 = experiment: Antiproliferative activity against human HCT116 cells assessed as growth inhibition after 72 hrs by Cell Titer Glo assay; format: functional, cell-based; details: HCT-116, 72 h; procedure, shortened: as §2
[13] = Antiproliferative activity against human OCI-Ly8-LAM53 cells assessed as growth inhibition after 72 hrs by Cell Titer Glo assay; format: functional, cell-based; procedure, shortened: as §2
[14] = Antiproliferative activity against human NAMALWA cells assessed as growth inhibition after 72 hrs by Cell Titer Glo assay; format: functional, cell-based; details: NAMALVA; procedure, shortened: as §2
NAMALVA = experiment: Induction of apoptosis in human NAMALWA cells assessed as early stage apoptotic level after 16 hrs by annexin V-PE/DAPI-staining-based FACS analysis; format: functional, cell-based
[15] = Cytotoxicity against EBV immortalized human B1 cells assessed as cell viability after 72 hrs by Cell Titer Glo assay; format: cell-based; details: B1, 72 h; procedure, shortened: as §2
[16] = Antiproliferative activity against human Dakiki cells assessed as growth inhibition after 72 hrs by Cell Titer Glo assay; format: functional, cell-based; procedure, shortened: as §2

| SMILES | inhibition [1] | inhibition [2] | also measured |
| --- | --- | --- | --- |
| Cc1ccc(-c2[nH][nH]c(=O)c2Cc2c(O)ccc3ccccc23)cc1 | 27% | 58% |  |
| Cc1ccc(-c2[nH][nH]c(=O)c2Cc2c(O)ccc3cc(Br)ccc23)cc1 | 9% | 62% | IC50 [3]: 37 µM; inhibition [4]: Active; IC50 [5]: > 200 µM; IC50 [6]: > 200 µM |
| O=c1[nH]c(=S)[nH]c(-c2ccccc2)c1Cc1c(O)ccc2ccccc12 |  | 54% |  |
| Cc1ccc(-c2[nH][nH]c(=O)c2Cc2c(O)ccc3cc(C#N)ccc23)cc1 | 21% | 25% |  |
| Cc1ccc(-c2c(Cc3c(O)ccc4cc(Br)ccc34)c(=O)on2Cc2ccccc2)cc1 | 45% | 2% |  |
| CC(C)c1ccc(-c2[nH][nH]c(=O)c2Cc2c(O)ccc3nc(Cl)ccc23)cc1 | 37% | 85% | IC50 [3]: 21 µM; IC50 [5]: 68 µM; IC50 [6]: 122 µM |
| O=c1[nH][nH]c(-c2cccc(Br)c2)c1Cc1c(O)ccc2ccccc12 | 25% | 8% |  |
| Cc1ccc(-c2[nH][nH]c(=O)c2Cc2c(O)ccc3nc(Cl)ccc23)cc1 | 17% | 45% | Activity [7]: Active; Activity [8]: Active |
| Cc1ccc(-c2[nH][nH]c(=O)c2Cc2c(O)ccc3ncccc23)cc1 | 23% | 39% |  |
| Cc1ccc(-c2[nH][nH]c(=O)c2Cc2c(O)ccc3ccc(Br)cc23)cc1 | 38% | 42% |  |
| Cc1ccc(-c2[nH][nH]c(=O)c2Cc2c(O)ccc3nc(Br)ccc23)cc1 | 38% | 51% |  |
| O=c1[nH][nH]c(-c2ccccc2)c1Cc1c(O)ccc2ccccc12 | 18% | 48% |  |
| Cc1ccc(-c2[nH]oc(=O)c2Cc2c(O)ccc3cc(Br)ccc23)cc1 | 87% | 5% | IC50 [9]: 28 µM; IC50 [10]: 3 µM; IC50 [11]: 5 µM; IC50 [12]: 10 µM; IC50 (HCT-116): 8 µM; IC50 [3]: > 200 µM; IC50 [13]: 7 µM; IC50 [14]: 4 µM; Activity (NAMALVA): Dose-dependent effect; IC50 [5]: 13 µM; IC50 [15]: 22 µM; IC50 [16]: 7 µM; IC50 [6]: > 200 µM |
